# Measured values published in ChEMBL document CHEMBL1137338, “Effects of substitution on 9-(3-bromo-4-fluorophenyl)-5,9-dihydro-3H,4H-2,6-dioxa-4- azacyclopenta[b]naphthalene-1,8-dione, a dihydropyridine ATP-sensitive potassium channel opener” (J Med Chem, 2006).
# pEC50: −log10 of the molar value.
# Target: Sulfonylurea receptor 2, Kir6.2 (Homo sapiens, UniProt O60706+Q14654)
# Test: Ability to open human urinary bladder Kir6.2 channel containing SUR2B in Ltk cells by FLIPR assay
# Type: functional, cell-based
# Summary of the method: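 Ltk- cells stably transfected with the Kir6.2/SUR2B exon 17- splice variant. Membrane potential was followed with DiBAC dye in a 96-well cell-based kinetic fluorescence (FLIPR) assay. The highest concentration tested was 10 µM. Each compound's maximal fluorescence response was expressed as % of the response to the reference opener.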
# Chain of Sulfonylurea receptor 2, Kir6.2 (Q14654 whole entry): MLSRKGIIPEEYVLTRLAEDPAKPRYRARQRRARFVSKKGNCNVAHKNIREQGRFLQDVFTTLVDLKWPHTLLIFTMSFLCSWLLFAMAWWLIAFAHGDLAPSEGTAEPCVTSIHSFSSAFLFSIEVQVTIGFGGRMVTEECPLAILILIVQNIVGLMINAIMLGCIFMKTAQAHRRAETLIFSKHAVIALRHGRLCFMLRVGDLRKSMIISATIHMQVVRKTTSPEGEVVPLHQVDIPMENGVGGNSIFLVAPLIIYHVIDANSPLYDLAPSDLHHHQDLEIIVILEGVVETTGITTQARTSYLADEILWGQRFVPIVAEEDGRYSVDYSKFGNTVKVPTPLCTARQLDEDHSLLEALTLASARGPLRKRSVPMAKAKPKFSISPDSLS
# Chain of Sulfonylurea receptor 2, Kir6.2 (O60706 whole entry): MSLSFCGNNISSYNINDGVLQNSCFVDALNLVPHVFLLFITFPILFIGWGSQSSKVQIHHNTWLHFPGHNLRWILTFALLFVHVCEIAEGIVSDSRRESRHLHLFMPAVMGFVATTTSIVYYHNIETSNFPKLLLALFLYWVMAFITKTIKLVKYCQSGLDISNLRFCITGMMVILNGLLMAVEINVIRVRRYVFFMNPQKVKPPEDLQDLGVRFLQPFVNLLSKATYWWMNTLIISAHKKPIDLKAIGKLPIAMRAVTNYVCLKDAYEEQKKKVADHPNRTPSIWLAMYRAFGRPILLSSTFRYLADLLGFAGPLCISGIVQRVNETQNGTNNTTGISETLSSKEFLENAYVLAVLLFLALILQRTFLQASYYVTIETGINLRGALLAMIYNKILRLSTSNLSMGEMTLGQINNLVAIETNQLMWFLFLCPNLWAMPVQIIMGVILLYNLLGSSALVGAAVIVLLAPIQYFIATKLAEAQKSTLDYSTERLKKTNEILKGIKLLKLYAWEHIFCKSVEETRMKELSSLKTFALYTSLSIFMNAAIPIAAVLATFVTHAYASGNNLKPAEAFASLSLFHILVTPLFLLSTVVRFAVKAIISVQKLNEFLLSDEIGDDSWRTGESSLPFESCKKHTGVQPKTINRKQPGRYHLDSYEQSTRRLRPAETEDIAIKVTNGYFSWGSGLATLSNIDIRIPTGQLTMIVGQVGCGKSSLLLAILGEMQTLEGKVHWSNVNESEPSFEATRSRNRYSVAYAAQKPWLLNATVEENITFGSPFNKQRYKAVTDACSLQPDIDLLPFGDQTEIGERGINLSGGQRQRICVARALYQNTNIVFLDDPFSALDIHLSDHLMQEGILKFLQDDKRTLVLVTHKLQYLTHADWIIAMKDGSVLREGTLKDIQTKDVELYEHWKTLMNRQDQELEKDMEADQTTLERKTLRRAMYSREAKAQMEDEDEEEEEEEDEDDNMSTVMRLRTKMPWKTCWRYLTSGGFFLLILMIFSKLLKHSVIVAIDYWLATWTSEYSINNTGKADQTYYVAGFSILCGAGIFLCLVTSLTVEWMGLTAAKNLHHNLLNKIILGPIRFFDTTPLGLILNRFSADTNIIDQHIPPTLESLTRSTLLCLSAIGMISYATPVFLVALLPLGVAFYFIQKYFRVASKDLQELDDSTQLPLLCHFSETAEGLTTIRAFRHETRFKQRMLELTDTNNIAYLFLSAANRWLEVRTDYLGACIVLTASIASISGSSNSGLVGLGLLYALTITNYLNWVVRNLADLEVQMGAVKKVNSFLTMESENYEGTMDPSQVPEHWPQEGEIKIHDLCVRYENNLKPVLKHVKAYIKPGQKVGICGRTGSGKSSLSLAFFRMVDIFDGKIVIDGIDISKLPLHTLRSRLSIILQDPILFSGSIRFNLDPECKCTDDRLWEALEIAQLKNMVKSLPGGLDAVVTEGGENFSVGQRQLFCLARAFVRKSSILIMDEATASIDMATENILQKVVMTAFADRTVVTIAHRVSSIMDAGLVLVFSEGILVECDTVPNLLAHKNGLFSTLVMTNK
row,pEC50,SMILES
1,< 5.00,O=C1COCC2=C1C(c1ccc(F)c(Br)c1)C1=C(O)C3(CCCC3)OCC1=N2 (stereo not drawn)
2,5.79,CC[C@H]1OCC(O)=C2C1=NC1=C(C(=O)COC1)[C@H]2c1ccc(Cl)c(Br)c1 (racemic)
3,7.17,CCC[C@H]1OC(O)=C2C1=NC1=C(C(=O)COC1)[C@H]2c1ccc(F)c(Cl)c1 (racemic)
4,5.80,CC[C@H]1OCC(O)=C2C1=NC1=C(C(=O)COC1)[C@H]2c1ccc(C)c(Br)c1 (racemic)
5,6.22,CCC[C@H]1OC(O)=C2C1=NC1=C(C(=O)COC1)[C@H]2c1ccc(Cl)c(Cl)c1 (racemic)
6,6.48,CCC[C@H]1OC(O)=C2C1=NC1=C(C(=O)COC1)[C@H]2c1ccc(Br)c(Br)c1 (racemic)
7,6.76,CCC[C@H]1OC(O)=C2C1=NC1=C(C(=O)COC1)[C@H]2c1ccc(Cl)c(Br)c1 (racemic)
8,< 5.00,CC[C@@H]1OCC2=C(C1=O)[C@@H](c1ccc(F)c(Br)c1)C1=C(O)OCC1=N2 (racemic)
9,6.00,C[C@H]1OC(O)=C2C1=NC1=C(C(=O)COC1)[C@H]2c1ccc(F)c(Br)c1 (racemic)
10,6.98,CC[C@H]1OCC(O)=C2C1=NC1=C(C(=O)COC1)[C@H]2c1ccc(Cl)c(Cl)c1 (racemic)
11,7.64,COC[C@H]1OC(O)=C2C1=NC1=C(C(=O)COC1)[C@H]2c1ccc(F)c(Br)c1 (racemic)
12,6.40,CCC[C@H]1OC(O)=C2C1=NC1=C(C(=O)COC1)[C@H]2c1ccc(C)c(Br)c1 (racemic)
13,8.29,CCC[C@@H]1OC(O)=C2C1=NC1=C(C(=O)COC1)[C@H]2c1ccc(F)c(Br)c1 (racemic)
14,6.37,CCC[C@H]1OC(O)=C2C1=NC1=C(C(=O)COC1)[C@H]2c1ccc(Br)c(Cl)c1 (racemic)
15,5.46,CC[C@H]1OC(O)=C2C1=NC1=C(C(=O)COC1(C)C)[C@H]2c1ccc(F)c(Br)c1 (racemic)
16,7.45,CC[C@@H]1OC(O)=C2C1=NC1=C(C(=O)COC1)[C@H]2c1ccc(F)c(Br)c1 (racemic)
17,7.85,CC[C@@H]1OCC(O)=C2C1=NC1=C(C(=O)COC1)[C@H]2c1ccc(F)c(Br)c1 (racemic)
18,6.34,C[C@@H]1OCC2=C(C1=O)[C@H](c1ccc(F)c(Br)c1)C1=C(O)OCC1=N2 (racemic)
19,6.87,CC[C@H]1OCC(O)=C2C1=NC1=C(C(=O)COC1)[C@H]2c1ccc(Br)c(Br)c1 (racemic)
20,< 5.00,CC(C)C[C@H]1OC(O)=C2C1=NC1=C(C(=O)COC1)[C@H]2c1ccc(F)c(Br)c1 (racemic)
21,6.34,CC[C@H]1OCC(O)=C2C1=NC1=C(C(=O)COC1)[C@H]2c1ccc(F)c(Cl)c1 (racemic)
22,5.66,CCCC[C@H]1OC(O)=C2C1=NC1=C(C(=O)COC1)[C@H]2c1ccc(F)c(Br)c1 (racemic)
23,4.92,CC[C@H]1OCC(O)=C2C1=NC1=C(C(=O)COC1)[C@H]2c1ccc(F)c(I)c1 (racemic)
24,6.00,CC[C@H]1OCC(O)=C2C1=NC1=C(C(=O)COC1)[C@H]2c1ccc(Br)c(Cl)c1 (racemic)
25,6.73,CC[C@H]1OCC(O)=C2C1=NC1=C(C(=O)COC1)[C@H]2c1ccc(F)c(Br)c1 (racemic)

row,pEC50,SMILES
1,6.30,C[C@@H]1OCC2=C(C1=O)[C@@H](c1ccc(F)c(Br)c1)C1=C(O)OCC1=N2 (racemic)
2,7.12,CCC[C@H]1OC(O)=C2C1=NC1=C(C(=O)COC1)[C@H]2c1ccc(F)c(I)c1 (racemic)
3,8.26,C[C@@H]1OC(O)=C2C1=NC1=C(C(=O)COC1)[C@H]2c1ccc(F)c(Br)c1 (racemic)
4,6.55,CC[C@H]1OC(O)=C2C1=NC1=C(C(=O)C(C)(C)OC1)[C@H]2c1ccc(F)c(Br)c1 (racemic)
5,< 5.00,CCCCC[C@H]1OC(O)=C2C1=NC1=C(C(=O)COC1)[C@H]2c1ccc(F)c(Br)c1 (relative stereo)
6,< 5.00,CC[C@H]1C2=C(C(=O)N1C)[C@H](c1ccc(F)c(Br)c1)C1=C(O)COCC1=N2 (relative stereo)
7,< 5.00,CCCCC[C@@H]1OC(O)=C2C1=NC1=C(C(=O)COC1)[C@H]2c1ccc(F)c(Br)c1 (relative stereo)
8,< 5.00,CC(C)[C@H]1OC(O)=C2C1=NC1=C(C(=O)COC1)[C@H]2c1ccc(F)c(Br)c1 (relative stereo)
9,< 5.00,CC[C@@H]1C2=C(C(=O)N1C)[C@H](c1ccc(F)c(Br)c1)C1=C(O)COCC1=N2 (relative stereo)
10,7.57,"CC1(C)OCC2=C(C1=O)C(c1ccc(F)c(Br)c1)C1=C(O)OCC1=N2 (single isomer, unassigned; (+))"
11,7.34,O=C1COCC2=C1C(c1ccc(F)c(Br)c1)C1=C(O)OCC1=N2 (stereo in doubt; 6)
12,6.76,C[C@@H]1OCC2=C(C1=O)[C@@H](c1ccc(F)c(Br)c1)C1=C(O)OCC1=N2 (stereo in doubt; 7a)
13,6.29,C[C@@H]1OCC2=C(C1=O)[C@@H](c1ccc(F)c(Br)c1)C1=C(O)OCC1=N2 (stereo in doubt; 7b)
14,7.14,C[C@@H]1OCC2=C(C1=O)[C@H](c1ccc(F)c(Br)c1)C1=C(O)OCC1=N2 (stereo in doubt; 8a)
15,6.53,C[C@@H]1OCC2=C(C1=O)[C@H](c1ccc(F)c(Br)c1)C1=C(O)OCC1=N2 (stereo in doubt; 8b)
16,7.62,CC1(C)OCC2=C(C1=O)C(c1ccc(F)c(Br)c1)C1=C(O)OCC1=N2 (stereo in doubt; 9)
17,5.55,CC1(C)OCC2=C(C1=O)C(c1ccc(F)c(Br)c1)C1=C(O)OCC1=N2 (stereo in doubt; 9b)
18,7.29,C[C@@H]1OC(O)=C2C1=NC1=C(C(=O)COC1)[C@H]2c1ccc(F)c(Br)c1 (stereo in doubt; 17b)
19,7.19,C[C@H]1OC(O)=C2C1=NC1=C(C(=O)COC1)[C@H]2c1ccc(F)c(Br)c1 (stereo in doubt; 18a)
20,6.59,C[C@H]1OC(O)=C2C1=NC1=C(C(=O)COC1)[C@H]2c1ccc(F)c(Br)c1 (stereo in doubt; 18b)
21,8.41,CC[C@@H]1OC(O)=C2C1=NC1=C(C(=O)COC1)[C@H]2c1ccc(F)c(Br)c1 (stereo in doubt; 20a)
22,6.84,CC[C@@H]1OC(O)=C2C1=NC1=C(C(=O)COC1)[C@H]2c1ccc(F)c(Br)c1 (stereo in doubt; 20b)
23,9.00,CCC[C@@H]1OC(O)=C2C1=NC1=C(C(=O)COC1)[C@H]2c1ccc(F)c(Br)c1 (stereo in doubt; 22a)
24,8.43,CCC[C@@H]1OC(O)=C2C1=NC1=C(C(=O)COC1)[C@H]2c1ccc(F)c(Br)c1 (stereo in doubt; 22b)
25,5.49,CCC[C@H]1OC(O)=C2C1=NC1=C(C(=O)COC1)[C@H]2c1ccc(F)c(Br)c1 (stereo in doubt; 23a)

row,pEC50,SMILES
1,6.32,COC[C@H]1OC(O)=C2C1=NC1=C(C(=O)COC1)[C@H]2c1ccc(F)c(Br)c1 (stereo in doubt; 25a)
2,7.64,COC[C@H]1OC(O)=C2C1=NC1=C(C(=O)COC1)[C@H]2c1ccc(F)c(Br)c1 (stereo in doubt; 25b)
3,5.29,CCCC[C@H]1OC(O)=C2C1=NC1=C(C(=O)COC1)[C@H]2c1ccc(F)c(Br)c1 (stereo in doubt; 29a)
4,5.60,CC(C)C[C@H]1OC(O)=C2C1=NC1=C(C(=O)COC1)[C@H]2c1ccc(F)c(Br)c1 (stereo in doubt; 31a)
5,6.36,CC[C@H]1OC(O)=C2C1=NC1=C(C(=O)C(C)(C)OC1)[C@H]2c1ccc(F)c(Br)c1 (stereo in doubt; 36a)
6,6.26,CC[C@H]1OC(O)=C2C1=NC1=C(C(=O)C(C)(C)OC1)[C@H]2c1ccc(F)c(Br)c1 (stereo in doubt; 36b)
7,5.80,CC[C@H]1OC(O)=C2C1=NC1=C(C(=O)COC1(C)C)[C@H]2c1ccc(F)c(Br)c1 (stereo in doubt; 38a)
8,< 5.00,CC[C@H]1OC(O)=C2C1=NC1=C(C(=O)COC1(C)C)[C@H]2c1ccc(F)c(Br)c1 (stereo in doubt; 38b)
9,5.47,CCC[C@H]1OC(O)=C2C1=NC1=C(C(=O)COC1)[C@H]2c1ccc(F)c(Cl)c1 (stereo in doubt; 39a)
10,5.71,CCC[C@H]1OC(O)=C2C1=NC1=C(C(=O)COC1)[C@H]2c1ccc(F)c(I)c1 (stereo in doubt; 41a)
11,5.88,CCC[C@H]1OC(O)=C2C1=NC1=C(C(=O)COC1)[C@H]2c1ccc(Cl)c(Cl)c1 (stereo in doubt; 42a)
12,5.70,CCC[C@H]1OC(O)=C2C1=NC1=C(C(=O)COC1)[C@H]2c1ccc(Cl)c(Cl)c1 (stereo in doubt; 42b)
13,6.09,CCC[C@H]1OC(O)=C2C1=NC1=C(C(=O)COC1)[C@H]2c1ccc(Cl)c(Br)c1 (stereo in doubt; 43a)
14,6.82,CCC[C@H]1OC(O)=C2C1=NC1=C(C(=O)COC1)[C@H]2c1ccc(Cl)c(Br)c1 (stereo in doubt; 43b)
15,5.98,CCC[C@H]1OC(O)=C2C1=NC1=C(C(=O)COC1)[C@H]2c1ccc(Br)c(Cl)c1 (stereo in doubt; 44a)
16,6.36,CCC[C@H]1OC(O)=C2C1=NC1=C(C(=O)COC1)[C@H]2c1ccc(Br)c(Cl)c1 (stereo in doubt; 44b)
17,5.94,CCC[C@H]1OC(O)=C2C1=NC1=C(C(=O)COC1)[C@H]2c1ccc(Br)c(Br)c1 (stereo in doubt; 45a)
18,6.90,CCC[C@H]1OC(O)=C2C1=NC1=C(C(=O)COC1)[C@H]2c1ccc(Br)c(Br)c1 (stereo in doubt; 45b)
19,5.46,CCC[C@H]1OC(O)=C2C1=NC1=C(C(=O)COC1)[C@H]2c1ccc(C)c(Br)c1 (stereo in doubt; 46a)
20,6.66,CCC[C@H]1OC(O)=C2C1=NC1=C(C(=O)COC1)[C@H]2c1ccc(C)c(Br)c1 (stereo in doubt; 46b)
21,6.78,CC[C@@H]1OCC(O)=C2C1=NC1=C(C(=O)COC1)[C@H]2c1ccc(F)c(Br)c1 (stereo in doubt; 70a)
22,7.70,CC[C@@H]1OCC(O)=C2C1=NC1=C(C(=O)COC1)[C@H]2c1ccc(F)c(Br)c1 (stereo in doubt; 70b)
23,< 5.00,CC[C@H]1OCC(O)=C2C1=NC1=C(C(=O)COC1)[C@H]2c1ccc(F)c(Br)c1 (stereo in doubt; 71b)
